# Assay results: ChEMBL document CHEMBL5715941, “AZD1152, a selective inhibitor of Aurora B kinase, inhibits human tumor xenograft growth by inducing apoptosis” (Clin Cancer Res, 2007)
# The source made the active and inactive calls. No cut-off for these calls is given here.
# Columns and labels:
# [1] = test system: SW-620; assay: Antitumor activity against human SW620 cells xenografted in Swiss nude mouse assessed as reduction in proportion of PhH3-positive cells within the G2-M phase at 70 mg/kg/day, sc measured over 48 hrs by flow cytometry analysis; assay type: functional, organism-based
# How it was run: (§1)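 Male nude mice with palpable s.c. SW620 tumors (n = 4/group) received AZD1152 (0.5-150 mg/kg/d) or vehicle by constant 48-h s.c. mini-pump infusion. Tumors were then excised, fixed and disaggregated. Flow cytometry with propidium iodide gave DNA content (2N, 4N, >4N), and rabbit anti-PhH3 with fluorescein anti-rabbit IgG gave PhH3-positive cells (%).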
# [2] = test system: SW-620; assay: Antitumor activity against human SW620 cells xenografted in Swiss nude mouse assessed as inhibition in PhH3 level at 0.5 mg/kg/day, sc measured over 48 hrs by flow cytometry analysis relative to control; assay type: functional; how it was run: as §1
# [3] = test system: HCT-116; assay: Antitumor activity against human HCT-116 cells xenografted in immunodeficient Swiss athymic mouse assessed as maximum inhibition of tumor volume at 150 mg/kg/day, sc for 48 hrs on days 11 to 13 and measured on day 18 relative to control; assay type: functional; conditions: HCT-116, 192 h, time 8 day
# How it was run: (§2)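 Male Swiss athymic nude mice, 8-12 wk; tumor cells (1×10^6-1×10^7, 50:50 Matrigel) implanted s.c. on flank. Randomized (n = 8-11) at 0.2-0.5 cm3. AZD1152 in Tris buffer pH 9, or vehicle (0.3 mol/L Tris), by 48-h s.c. osmotic mini-pump infusion (two 24-h pumps in sequence). Caliper volumes up to 3×/week; growth inhibition from change in control vs treated volume; one-tailed t test.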
# [4] = test system: HCT-116; assay: Antitumor activity against human HCT-116 cells xenografted in immunodeficient Swiss athymic mouse assessed as inhibition of tumor volume at 150 mg/kg/day, sc for 48 hrs on days 11 to 13 and measured on day 25 relative to control; assay type: functional; conditions: HCT-116, 360 h, time 15 day; how it was run: as §2
# [5] = test system: A549; assay: Antitumor activity against human A549 cells xenografted in immunodeficient Swiss athymic mouse assessed as inhibition of tumor volume at 25 mg/kg/day, sc for 48 hrs on days 13 to 15 and measured on day 29 relative to control; assay type: functional; conditions: A549, 408 h, time 17 day; how it was run: as §2
# [6] = test system: SW-620; assay: Antitumor activity against human SW620 cells xenografted in nude athymic rat assessed as morphologic change at 25 mg/kg/day, iv for 4 consecutive days and measured on 5 day by H&E staining based immunohistochemistry analysis; assay type: functional, organism-based
# How it was run: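 Nude rats bearing SW620 tumors were dosed i.v. with AZD1152 at 25 mg/kg/d or with vehicle on days 1-4. Subgroups (n = 3) were killed at set days. Tumor and bone marrow sections were H&E-stained and examined histologically.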
# [7] = test system: SW-620; assay: Antitumor activity against human SW620 cells xenografted in nude athymic rat assessed as suppression in PhH3 at 25 mg/kg/day, iv for 4 consecutive days and measured during dosing period (days 1 to 4) by flow cytometry analysis relative to control; conditions: time 1 to 4 day
compound,measurement,setting,value
CCN(CCCOc1ccc2c(Nc3cc(CC(=O)Nc4cccc(F)c4)[nH]n3)ncnc2c1)CCOP(=O)(O)O [BARASERTIB],Activity,[1],Active
same,inhibition in vivo at 0.5 mg/kg/day,[2],52%
same,inhibition in vivo at 150 mg/kg/day,[3],93%
same,inhibition in vivo at 150 mg/kg/day,[4],74%
same,inhibition in vivo at 25 mg/kg/day,[5],36%
same,Activity,[6],Active
same,Activity,[7],~40%
